pIC50, pKd: −log10 of the molar value. The source made the active and inactive calls. The rule behind the calls is not given here.
Tests used:
T-24 [1] = test: Cell cycle arrest in human T24 cells assessed as accumulation at G0/G1 phase at 10 uM after 48 to 72 hrs by FACS analysis relative to control; type: functional
Outline: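 T24 cells treated with 10 μM ligand for 48 or 72 h. Fixed 1 h at 4 °C in 70% ethanol, then stained with propidium iodide 0.05 mg/mL plus RNase A 0.1 mg/mL for 30 min at room temperature. Analysed by FACS (FL2). Phase percentages compared with control by t-test (p < 0.05).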

[2] = Binding affinity to human HRAS1 G-quadruplex FAM-TCGGGTTGCGGGCGCAGGGCACGGGCG-TAMRA DNA assessed as quenching of fluorescence emission by FRET titration assay
Outline: (§1)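 FRET titration of 200 nM oligonucleotide dual-labelled at its ends with carboxyfluorescein (donor) and tetramethylrhodamine (acceptor), in 50 mM Tris-HCl with KCl (100 mM for htelo and hras-1, 10 mM for KRAS and hras-2). Ligand binding quenches the emission, mainly the acceptor at 580 nm. The fraction of filled sites was fitted to the Hill equation to give apparent KD and the Hill coefficient.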

[3] = Binding affinity to human HRAS2 G-quadruplex FAM-CGGGGCGGGGCGGGGGCGGGGGCG-TAMRA DNA assessed as quenching of fluorescence emission by FRET titration assay; outline: as §1
Homo sapiens [4] = organism: Homo sapiens; test: Thermal stabilization of human HRAS2 G-quadruplex FAM-CGGGGCGGGGCGGGGGCGGGGGCG-TAMRA DNA assessed as as change in melting temperature at 1:4 DNA:ligand ratio by FRET assay
Homo sapiens [5] = organism: Homo sapiens; test: Thermal stabilization of human HRAS1 G-quadruplex FAM-TCGGGTTGCGGGCGCAGGGCACGGGCG-TAMRA DNA assessed as change in melting temperature at 1:5 DNA:ligand ratio by FRET assay
Outline: (§2)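 FRET melting of 200 nM dual-labelled quadruplex in 50 mM Tris-HCl with KCl (100 mM for htelo and hras-1, 10 mM for KRAS and hras-2). Ligand at r = 5 ([ligand]/[quadruplex]; hras-2 tabulated at r = 4). Samples held 5 min at 20 °C, then heated 1 °C/min to 95 °C. ΔTM is the TM with ligand minus TM without ligand (±0.5 K). For hras-1 both biphasic transitions are given.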

T-24 [6] = test: Binding affinity to wild type HRAS quadruplex DNA in human T24 cells assessed as reduction in gene expression compound treated for 24 hrs prior to transfection measured 72 hrs post transfection by dual-luciferase reporter gene assay relative to control; type: cell-based
[7] = Binding affinity to human telomeric G-quadruplex FAM-TTAGGGTTAGGGTTAGGGTTAGGG-TAMRA DNA assessed as quenching of fluorescence emission by FRET titration assay; outline: as §1
Mus musculus = organism: Mus musculus; test: Thermal stabilization of mouse KRAS G-quadruplex FAM-GCGGGAGGGAGGGAAGGAGGGAGGGAGGGAG-TAMRA DNA assessed as change in melting temperature at 1:5 DNA:ligand ratio by FRET assay; outline: as §2
NIH3T3 = test: Cytotoxicity against mouse NIH/3T3 cells at 1 to 30 uM after 72 hrs by resazurin assay; type: cell-based; conditions: NIH3T3, 72 h
Outline: (§3)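 Cells seeded at 3000 per well the day before treatment, grown in DMEM with 10% FBS. Ligand added at 1, 2.5, 5, 10, 20, 30 μM for 72 h. Viability measured by resazurin and expressed as % of untreated cells; mean of three independent measurements. IC50 is the concentration reducing proliferation by 50%.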

T-24 [8] = test: Cellular uptake in human T24 cells after 4 hrs by FACS flow cytometric analysis in presence of dynasore; type: ADME, cell-based; conditions: t-24, 4 h
Outline: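 T24 cells pretreated 30 min with 80 μM dynasore, then exposed to 5 μM ligand for 4 h. Analysed by flow cytometry (488 nm laser, FL3 680 nm channel), at least 10,000 cells.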

HEK293 [9] = test: Cell cycle arrest in human HEK293 cells expressing wild type HRAS assessed as accumulation at G2/M phase at 10 uM after 24 hrs by FACS analysis; type: functional, cell-based
Outline: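 HEK293 cells (wild-type HRAS) treated with ligand for 24 h. Ethanol-fixed, stained with propidium iodide/RNase A, and analysed by FACS (FL2) for G0/G1, S and G2/M fractions.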

T-24 [10] = test: Cellular uptake in human T24 cells at 0.5 to 10 uM after 8 hrs by flow cytometric analysis; type: ADME, cell-based; conditions: t-24, 8 h
Outline: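 Cells plated at 5 × 10^4 per well and treated next day with ligand at […] for 8 h. Then trypsinized, resuspended in PBS and analysed by flow cytometry (488 nm excitation, FL3 680 nm, log scale), at least 10,000 cells per sample. Uptake read from intrinsic ligand red fluorescence.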

Homo sapiens [11] = organism: Homo sapiens; test: Thermal stabilization of human HRAS1 G-quadruplex FAM-TCGGGTTGCGGGCGCAGGGCACGGGCG-TAMRA DNA assessed as change in melting temperature at 1:1 DNA:ligand ratio by FRET assay
Outline: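 FRET melting in 50 mM Tris-HCl pH 7.4 with an equimolar ligand:quadruplex ratio (r = 1). Conditions: NRAS RNA and hras-2 in 10 mM KCl; hras-1 in 100 mM KCl, with ΔTM taken from its second transition. Ramp 1 °C/min from 20 to 95 °C after 5 min equilibration. TM and ΔTM (±0.5 K) versus ligand-free quadruplex.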

T-24 [12] = test: Binding affinity to HRAS quadruplex DNA mutant in human T24 cells assessed as reduction in gene expression at 0.5 to 5 uM treated for 24 hrs prior to transfection measured 72 hrs post transfection by dual-luciferase reporter gene assay relative to control; type: cell-based
Outline: (§4)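 T24 cells pretreated 24 h with ligand (0.5, 2.5, 5 μM). Then co-transfected with jet-PEI: firefly reporter (250 ng/well), either HRAS promoter wild type, HRAS promoter with 4 point mutations in the quadruplex motifs, or IL-8 promoter, plus CMV-Renilla (10 ng/well). Dual-Glo read 72 h post-transfection. Firefly/Renilla expressed as T/C × 100 relative to untreated cells.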

T-24 [13] = test: Binding affinity to wild type HRAS quadruplex DNA in human T24 cells assessed as reduction in gene expression at 0.5 to 5 uM treated for 24 hrs prior to transfection measured 72 hrs post transfection by dual-luciferase reporter gene assay relative to control; type: cell-based; parameters: scale not given: the % may be the effect or the level left; outline: as §4
HEK293 [14] = test: Cytotoxicity against human HEK293 cells expressing wild type HRAS at 1 to 30 uM after 72 hrs by resazurin assay; type: cell-based; conditions: HEK293, 72 h; outline: as §3
Homo sapiens [15] = organism: Homo sapiens; test: Thermal stabilization of human telomeric G-quadruplex FAM-TTAGGGTTAGGGTTAGGGTTAGGG-TAMRA DNA assessed as change in melting temperature at 1:5 DNA:ligand ratio by FRET assay; outline: as §2
T-24 [16] = test: Cellular uptake in human T24 cells assessed as accumulation in nucleoli at 2.5 uM after 2 hrs by propidium iodide staining-based confocal microscopic analysis; type: ADME, cell-based; conditions: t-24, 2 h
Outline: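 T24 cells plated (3 × 10^5) on coverslips and treated after 24 h with 2.5 μM ligand for 2 h. Fixed in 3% paraformaldehyde and permeabilized with Triton X-100. Cytoplasm immunostained for DRP1 with FITC secondary; nuclei stained with propidium iodide plus RNase A. Ligand red fluorescence excited at 543 nm; confocal Z-sections at 2 μm intervals.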

| Structure (SMILES) | pKd [2] | pKd [3] | deltaTm (Homo sapiens [4]) | deltaTm (Homo sapiens [5]) | pKd [7] | deltaTm (Mus musculus) | Drug uptake (T-24 [8]) | Drug uptake (T-24 [10]) | deltaTm (Homo sapiens [11]) | deltaTm (Homo sapiens [15]) | Drug uptake (T-24 [16]) | Activity (T-24 [1]) | Activity (T-24 [6]) | pIC50 (NIH3T3) | Activity (HEK293 [9]) | Activity (T-24 [12]) | Activity (T-24 [13]) | pIC50 (HEK293 [14]) |
| --- | --- | --- | --- | --- | --- | --- | --- | --- | --- | --- | --- | --- | --- | --- | --- | --- | --- | --- |
| N=C(N)NCCCNc1c2c(c(NCCNC(=N)N)c3ccsc13)C(=O)c1ccccc1C2=O | 6.44 | 6.43 | 17 K | 13 K | 6.49 | 27 K | Active | Active | 5 K | 21 K | Active | 63% | Dose-dependent effect | < 4.52 | inactive | inactive | 25% | 4.70 |
| N=C(N)NCCNc1c2c(c(NCCNC(=N)N)c3sccc13)C(=O)c1ccccc1C2=O | 6.47 | 6.57 | 19 K | 12 K | 6.82 | 15 K | Not Active | Active | 5 K | 14 K | Active | 63% | Dose-dependent effect | 4.70 | inactive | inactive | 25% | < 4.52 |
| N=C(N)NCCCNc1c2c(c(NCCCNC(=N)N)c3sccc13)C(=O)c1ccccc1C2=O | 6.52 | 6.64 | 17 K | 19 K | 6.89 | 33 K | Active | Active | 5 K | 21 K | Active | 63% | Dose-dependent effect | < 4.52 | inactive | inactive | 50% | < 4.52 |

These reach a higher pKd [2]. Values come first.

| pKd [2] | pKd [3] | deltaTm (Homo sapiens [4]) | deltaTm (Homo sapiens [5]) | pKd [7] | deltaTm (Mus musculus) | Drug uptake (T-24 [8]) | Drug uptake (T-24 [10]) | deltaTm (Homo sapiens [11]) | deltaTm (Homo sapiens [15]) | Drug uptake (T-24 [16]) | Structure (SMILES) | Activity (T-24 [1]) | Activity (T-24 [6]) | pIC50 (NIH3T3) | Activity (HEK293 [9]) | Activity (T-24 [12]) | Activity (T-24 [13]) | pIC50 (HEK293 [14]) |
| --- | --- | --- | --- | --- | --- | --- | --- | --- | --- | --- | --- | --- | --- | --- | --- | --- | --- | --- |
| 6.68 | 6.55 | 26 K | 20 K | 6.74 | 35 K | Active | Active | 7 K | 34 K | – | N=C(N)NCCCCNc1c2c(c(NCCCCNC(=N)N)c3sccc13)C(=O)c1ccccc1C2=O | 63% | Dose-dependent effect | < 4.52 | inactive | inactive | 50% | < 4.52 |
| 6.55 | 6.55 | 12 K | 16 K | 6.48 | 28 K | Not Active | Active | 8 K | 23 K | Active | N=C(N)NCCCNc1c2c(c(NCCNC(=N)N)c3sccc13)C(=O)c1ccccc1C2=O | 63% | Dose-dependent effect | 4.70 | inactive | inactive | – | < 4.52 |

Source: ChEMBL document CHEMBL2346582, “Guanidino anthrathiophenediones as G-quadruplex binders: uptake, intracellular localization, and anti-Harvey-Ras gene activity in bladder cancer cells” (J Med Chem, 2013)
